Data reported in ChEMBL document CHEMBL5233202, “Metabolically stable apelin-analogues, incorporating cyclohexylalanine and homoarginine, as potent apelin receptor activators” (RSC Med Chem, 2021).
Non-standard residues stand in square brackets, D forms with d. Residues, ends and D or L forms follow the SMILES beside them. Phe(4-Br) = N[C@@H](Cc1ccc(Br)cc1)C(=O)O; hArg = N=C(N)NCCCC[C@H](N)C(=O)O; Cha = N[C@@H](CC1CCCCC1)C(=O)O; NMeL = CN[C@@H](CC(C)C)C(=O)O; Nle = CCCC[C@H](N)C(=O)O; Aib = CC(C)(N)C(=O)O

Key:
Neprilysin (NEP) = Neprilysin (NEP) (Homo sapiens, UniProt P08473); test: Proteolytic stability assessed as recombinant human NEP-mediated compound degradation by measuring half life incubated for 24 hrs by LC-MS analysis; format: ADME; details: recombinant human neprilysin (NEP)
Chain of Neprilysin (NEP) (P08473 whole entry): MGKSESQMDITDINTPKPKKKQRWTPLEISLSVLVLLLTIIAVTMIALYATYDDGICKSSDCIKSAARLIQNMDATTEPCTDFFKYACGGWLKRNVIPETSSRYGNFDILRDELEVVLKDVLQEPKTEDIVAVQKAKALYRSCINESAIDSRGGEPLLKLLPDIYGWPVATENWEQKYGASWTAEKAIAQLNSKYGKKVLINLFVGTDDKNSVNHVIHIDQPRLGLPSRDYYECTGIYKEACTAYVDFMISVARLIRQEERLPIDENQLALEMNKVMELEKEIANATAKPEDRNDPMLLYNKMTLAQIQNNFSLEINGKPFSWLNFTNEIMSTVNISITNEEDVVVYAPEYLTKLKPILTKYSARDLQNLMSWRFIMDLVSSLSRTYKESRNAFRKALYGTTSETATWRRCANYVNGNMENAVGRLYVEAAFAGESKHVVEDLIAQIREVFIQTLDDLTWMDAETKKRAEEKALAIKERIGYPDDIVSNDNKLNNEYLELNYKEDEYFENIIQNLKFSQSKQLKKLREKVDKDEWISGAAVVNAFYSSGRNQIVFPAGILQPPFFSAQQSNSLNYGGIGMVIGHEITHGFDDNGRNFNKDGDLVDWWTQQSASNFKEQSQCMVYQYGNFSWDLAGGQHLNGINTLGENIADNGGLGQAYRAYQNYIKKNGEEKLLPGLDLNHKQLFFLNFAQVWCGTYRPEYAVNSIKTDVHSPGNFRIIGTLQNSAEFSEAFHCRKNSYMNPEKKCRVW

[1] = Stability in human plasma assessed as half life at 1 mM measured for 24 hrs by LC-MS analysis; format: ADME, cell-free
Outline: (§1)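 Plasma (20 μL, human or murine) prewarmed to 37 °C, then 5 μL of 1 mM peptide added and incubated at 37 °C. Samples quenched at 1, 3, 6 and 24 h with 6 M GuHCl/80% ACN and Dans-YVG internal standard, centrifuged, solid-phase extracted and analyzed by LC-MS. Peptide/standard peak-area ratio normalized to 0 h; triplicates.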

Apelin receptor [2] = biological target: T1, Apelin receptor (Rattus norvegicus, UniProt Q9JHG3); test: Displacement of [125I]-pyr-1-apelin-13 from EGFP tagged rat apelin receptor expressed in CHO cell membrane incubated for 3 hrs by gamma counter analysis; format: cell membranes
T1 sequence (Q9JHG3 whole entry): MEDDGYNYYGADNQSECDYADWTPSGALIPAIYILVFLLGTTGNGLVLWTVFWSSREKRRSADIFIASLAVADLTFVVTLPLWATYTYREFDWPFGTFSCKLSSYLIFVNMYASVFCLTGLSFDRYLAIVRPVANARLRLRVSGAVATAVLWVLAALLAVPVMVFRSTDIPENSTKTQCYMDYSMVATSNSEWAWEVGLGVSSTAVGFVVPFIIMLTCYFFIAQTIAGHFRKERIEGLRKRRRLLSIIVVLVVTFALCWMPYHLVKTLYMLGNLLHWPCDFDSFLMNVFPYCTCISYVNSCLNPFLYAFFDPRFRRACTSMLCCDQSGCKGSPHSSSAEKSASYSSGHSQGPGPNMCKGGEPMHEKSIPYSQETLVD
Outline: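 Crude membranes (1 μg/assay) from CHO cells stably expressing wild-type rat APJ-EGFP, incubated 3 h at 20 °C with 0.2 nM [125I]-pyr-1-apelin-13 (Lys8 Bolton–Hunter monoiodinated) and competitor at various concentrations. Binding buffer: 50 mM HEPES, 5 mM MgCl2, 1% BSA, pH 7.5. Quenched with cold buffer, GF/C filtered and washed, gamma counted; triplicates.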

Apelin receptor [3] = biological target: T2, Apelin receptor (Homo sapiens, UniProt P35414); test: Activation of recombinant human APJ receptor expressed in rat Chem-5 cells assessed as increase in Ca2+ mobilization by FLIPR Calcium 6-QF fluorescent dye based assay; format: cell-based
T2 sequence (P35414 whole entry): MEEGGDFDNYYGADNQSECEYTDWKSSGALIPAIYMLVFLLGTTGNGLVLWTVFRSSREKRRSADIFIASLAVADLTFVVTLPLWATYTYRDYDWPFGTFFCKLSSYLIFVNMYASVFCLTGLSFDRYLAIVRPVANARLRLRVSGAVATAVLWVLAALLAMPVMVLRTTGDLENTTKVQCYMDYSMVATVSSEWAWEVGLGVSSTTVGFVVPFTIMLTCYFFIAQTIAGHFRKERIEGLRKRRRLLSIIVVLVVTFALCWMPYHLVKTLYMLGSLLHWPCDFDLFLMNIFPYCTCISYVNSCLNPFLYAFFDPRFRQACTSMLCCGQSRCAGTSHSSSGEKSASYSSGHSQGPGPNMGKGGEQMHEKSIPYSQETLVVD
Outline: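 Frozen Chem-5 cells stably expressing human APJ, thawed per supplier protocol, loaded 1 h with Calcium 6-QF dye in HBSS/20 mM HEPES/0.2% DMSO/2.5 mM probenecid, pH 7.6. Cells washed three times and rested 10 min, then read on FLIPR. Agonist response taken as maximum fluorescence change over baseline. pEC50 from four-parameter logistic fit; triplicates.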

Mus musculus [4] = test: Hypotensive effect in anesthetized wild type mouse assessed as change in mean arterial blood pressure at 1.4 uM/Kg, iv administered via right jugular vein measured for 60 mins; format: functional; details: 1 h
Outline: (§2)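 Anesthetized mice received peptide at 1.4 μM kg−1 body weight, or equal-volume saline, by injection into the right jugular vein (n = 3). HR, MABP, SBP and DBP were recorded from blood pressure traces and reported as mean ± S.E.M.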

Mus musculus [5] = test: Hypotensive effect in anesthetized wild type mouse assessed as total time duration of hypotensive effect at 1.4 uM/Kg, iv administered via right jugular vein measured for 60 mins; format: functional; details: 1 h; outline: as §2
[6] = Stability in mouse plasma assessed as half life at 1 mM measured for 24 hrs by LC-MS analysis; format: ADME, cell-free; outline: as §1
[7] = Protein binding in pooled human plasma at 100 uM incubated for 3 hrs by equilibrium dialysis method; format: ADME, cell-free; details: read-out: PPB (converted)
Outline: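 Equilibrium dialysis. DMSO stock (1 mM) diluted to 100 μM final in 55% pooled human plasma stabilized with EDTA and MLN-4760, dialyzed against PBS pH 7.4 at 37 °C, 120 rpm, 3 h. Retentate diluted with PBS and dialysate with plasma, then quenched with 10% TFA/acetonitrile. Dans-YVG internal standard added, centrifuged, LC-MS.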

Neprilysin = Neprilysin (Homo sapiens, UniProt P08473); test: Proteolytic stability assessed as recombinant human NEP-mediated compound degradation incubated for 24 hrs by LC-MS analysis; format: ADME
Chain of Neprilysin (P08473 whole entry): as the sequence (P08473 whole entry) above
Outline: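 Recombinant human NEP diluted to 2 ng μL−1 in NEP-B buffer and preincubated 10 min at 37 °C. Peptide (1 mM aqueous solution) added and incubated at 37 °C. Aliquots taken at 0, 2, 10, 20 and 48 h, quenched and quantified by LC-MS; triplicate per time point.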

Row | half-life (Neprilysin (NEP)) | half-life at 1000 µM [1] | Ki (Apelin receptor [2]) | EC50 (Apelin receptor [3]) | half-life at 1000 µM [6] | fraction unbound at 3 h, 100 µM [7] | Stability (Neprilysin) | Structure (SMILES) | Activity (Mus musculus [4]) | Time (Mus musculus [5])
1 | 21.9 h | 2.58 h | 0.372 nM | 3.72 nM |  |  |  | CCCC[C@H](NC(=O)[C@@H]1CCCN1C(=O)CNC(=O)[C@H](CCCCN)NC(=O)[C@H](Cc1c[nH]cn1)NC(=O)[C@H](CO)NC(=O)[C@H](CC1CCCCC1)NC(=O)[C@H](CCCCNC(=N)N)NC(=O)[C@@H]1CCCN1C(=O)[C@H](CCCNC(=N)N)NC(=O)[C@@H]1CCC(=O)N1)C(=O)NC(C)(C)C(=O)N[C@@H](Cc1ccc(Br)cc1)C(=O)O | 15.33 mmHg | 57 min
2 | 47 h | 4.34 h | 1.58 nM | 3.8 nM |  |  |  | CCCC[C@H](NC(=O)[C@@H]1CCCN1C(=O)CNC(=O)[C@H](CCCCN)NC(=O)[C@H](Cc1c[nH]cn1)NC(=O)[C@H](CO)NC(=O)[C@H](CC1CCCCC1)NC(=O)[C@H](CCCNC(=N)N)NC(=O)[C@@H]1CCCN1C(=O)[C@H](CCCNC(=N)N)NC(=O)[C@H](CCC(N)=O)NC(=O)[C@H](CCCNC(=N)N)NC(=O)[C@H](CCCNC(=N)N)NC(=O)[C@H](Cc1ccccc1)NC(=O)[C@@H](N)CCCCN)C(=O)NC(C)(C)C(=O)N[C@@H](Cc1ccc(Br)cc1)C(=O)O (H-KFRRQRPR[Cha]SHKGP[Nle][Aib][Phe(4-Br)]-OH) | 19.72 mmHg | 60 min
3 | 22.1 h | 1.77 h | 0.575 nM | 2.4 nM |  |  |  | CCCC[C@H](NC(=O)[C@@H]1CCCN1C(=O)CNC(=O)[C@H](CCCCN)NC(=O)[C@H](Cc1c[nH]cn1)NC(=O)[C@H](CO)NC(=O)[C@H](CC1CCCCC1)NC(=O)[C@H](CCCNC(=N)N)NC(=O)[C@@H]1CCCN1C(=O)[C@H](CCCNC(=N)N)NC(=O)[C@@H]1CCC(=O)N1)C(=O)NC(C)(C)C(=O)N[C@@H](Cc1ccc(Br)cc1)C(=O)O | 0.23 mmHg | 15 min
4 | 46.4 h | 6.28 h | 1.1 nM | 4.37 nM | 0.52 h | 0.35 |  | CCCC[C@H](NC(=O)[C@@H]1CCCN1C(=O)CNC(=O)[C@H](CCCCN)NC(=O)[C@H](Cc1c[nH]cn1)NC(=O)[C@H](CO)NC(=O)[C@H](CC1CCCCC1)NC(=O)[C@H](CCCCNC(=N)N)NC(=O)[C@@H]1CCCN1C(=O)[C@H](CCCNC(=N)N)NC(=O)[C@H](CCC(N)=O)NC(=O)[C@H](CCCNC(=N)N)NC(=O)[C@H](CCCNC(=N)N)NC(=O)[C@H](Cc1ccccc1)NC(=O)[C@@H](N)CCCCN)C(=O)NC(C)(C)C(=O)N[C@@H](Cc1ccc(Br)cc1)C(=O)O (H-KFRRQRP[hArg][Cha]SHKGP[Nle][Aib][Phe(4-Br)]-OH) | 44.9 mmHg | 60 min
5 | 40.3 h | 3.54 h |  | 6.76 nM |  |  |  | CCCC[C@H](NC(=O)[C@@H]1CCCN1C(=O)CNC(=O)[C@H](CCCCN)NC(=O)[C@H](Cc1c[nH]cn1)NC(=O)[C@H](CO)NC(=O)[C@H](CC(C)C)N(C)C(=O)[C@H](CCCNC(=N)N)NC(=O)[C@@H]1CCCN1C(=O)[C@H](CCCNC(=N)N)NC(=O)[C@@H]1CCC(=O)N1)C(=O)NC(C)(C)C(=O)N[C@@H](Cc1ccc(Br)cc1)C(=O)O | 9.52 mmHg | 26 min
6 | 40.6 h | 3.06 h | 0.832 nM | 6.76 nM |  |  |  | CCCC[C@H](NC(=O)[C@@H]1CCCN1C(=O)CNC(=O)[C@H](CCCCN)NC(=O)[C@H](Cc1c[nH]cn1)NC(=O)[C@H](CO)NC(=O)[C@H](CC(C)C)NC(=O)[C@H](CCCCNC(=N)N)NC(=O)[C@@H]1CCCN1C(=O)[C@H](CCCNC(=N)N)NC(=O)[C@H](CCC(N)=O)NC(=O)[C@H](CCCNC(=N)N)NC(=O)[C@H](CCCNC(=N)N)NC(=O)[C@H](Cc1ccccc1)NC(=O)[C@@H](N)CCCCN)C(=O)NC(C)(C)C(=O)N[C@@H](Cc1ccc(Br)cc1)C(=O)O (H-KFRRQRP[hArg]LSHKGP[Nle][Aib][Phe(4-Br)]-OH) | 40.45 mmHg | 60 min
7 | > 48 h | 8.29 h |  | 2.75 nM | 0.99 h | 0.45 |  | CCCC[C@H](NC(=O)[C@@H]1CCCN1C(=O)CNC(=O)[C@H](CCCCN)NC(=O)[C@H](Cc1c[nH]cn1)NC(=O)[C@H](CO)NC(=O)[C@H](CC(C)C)N(C)C(=O)[C@H](CCCNC(=N)N)NC(=O)[C@@H]1CCCN1C(=O)[C@H](CCCNC(=N)N)NC(=O)[C@H](CCC(N)=O)NC(=O)[C@H](CCCNC(=N)N)NC(=O)[C@H](CCCNC(=N)N)NC(=O)[C@H](Cc1ccccc1)NC(=O)[C@@H](N)CCCCN)C(=O)NC(C)(C)C(=O)N[C@@H](Cc1ccc(Br)cc1)C(=O)O (H-KFRRQRPR[NMeL]SHKGP[Nle][Aib][Phe(4-Br)]-OH) | 31.98 mmHg | 60 min
8 | 10.3 h | 0.81 h |  | 4.27 nM |  |  |  | CCCC[C@H](NC(=O)[C@@H]1CCCN1C(=O)CNC(=O)[C@H](CCCCN)NC(=O)[C@H](Cc1c[nH]cn1)NC(=O)[C@H](CO)NC(=O)[C@H](CC(C)C)NC(=O)[C@H](CCCNC(=N)N)NC(=O)[C@@H]1CCCN1C(=O)[C@H](CCCNC(=N)N)NC(=O)[C@@H]1CCC(=O)N1)C(=O)NC(C)(C)C(=O)N[C@@H](Cc1ccc(Br)cc1)C(=O)O | 23.88 mmHg | 60 min
9 |  | 5.63 h | 1.41 nM | 275 nM | 0.38 h |  | Stable | CCCC[C@H](NC(=O)[C@@H]1CCCN1C(=O)CNC(=O)[C@H](CCCCN)NC(=O)[C@H](Cc1c[nH]cn1)NC(=O)[C@H](CO)NC(=O)[C@H](CC(C)C)N(C)C(=O)[C@H](CCCCNC(=N)N)NC(=O)[C@@H]1CCCN1C(=O)[C@H](CCCNC(=N)N)NC(=O)[C@H](CCC(N)=O)NC(=O)[C@H](CCCNC(=N)N)NC(=O)[C@H](CCCNC(=N)N)NC(=O)[C@H](Cc1ccccc1)NC(=O)[C@@H](N)CCCCN)C(=O)NC(C)(C)C(=O)N[C@@H](Cc1ccc(Br)cc1)C(=O)O (H-KFRRQRP[hArg][NMeL]SHKGP[Nle][Aib][Phe(4-Br)]-OH) | 34.69 mmHg | 60 min
10 | 19 h | 1.31 h | 0.676 nM | 2.19 nM |  |  |  | CCCC[C@H](NC(=O)[C@@H]1CCCN1C(=O)CNC(=O)[C@H](CCCCN)NC(=O)[C@H](Cc1c[nH]cn1)NC(=O)[C@H](CO)NC(=O)[C@H](CC(C)C)NC(=O)[C@H](CCCCNC(=N)N)NC(=O)[C@@H]1CCCN1C(=O)[C@H](CCCNC(=N)N)NC(=O)[C@@H]1CCC(=O)N1)C(=O)NC(C)(C)C(=O)N[C@@H](Cc1ccc(Br)cc1)C(=O)O | 26.44 mmHg | 60 min
